Structures are written as SMILES. Calls of active or inactive are those of the source. No cut-off for these calls is given here. Some results are limits rather than exact numbers.

Data set [1] relates to Splenocyte. In words: (§1) Immunosuppressive activity in C57BL/6 mouse splenocytes assessed as inhibition of concanavalin A-induced cell proliferation at 90 uM after 72 hrs by MTT assay. Format: functional. Put shortly: (§2)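 Splenocytes pooled from two spleens of 8-week-old female C57BL/6 mice, red cells lysed with 20 mM Tris-HCl/140 mM NH4Cl, seeded 1.5×10^5/well. Stimulated with 1 μg/mL ConA, compounds diluted from DMSO into RPMI with 10% FCS and 50 μM mercaptoethanol. 72 h at 37 °C, 5% CO2. MTT 4 h, OD 570 nm, sextuplicate. Inhibition = (control OD − treated OD)/control OD × 100.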

Data set [2] concerns Splenocyte. As to the kind of experiment: (§3) Immunosuppressive activity in C57BL/6 mouse splenocytes assessed as inhibition of concanavalin A-induced cell proliferation at 30 uM after 72 hrs by MTT assay. Format: functional. In outline: as §2
Data set [3] in a line: as §1. It is filed as functional. The note with it: C57BL/6, Splenocyte. In outline: as §2
Data set [4] is described as follows: as §3. The note with it: C57BL/6, Splenocyte. Format: functional. Put shortly:
as §2

Data set [5] is described as follows: (§4) Immunosuppressive activity in C57BL/6 mouse splenocytes assessed as inhibition of cell proliferation after 72 hrs by MTT assay. It is filed as functional, cell-based. The note with it: C57BL/6, Splenocyte. Put shortly: as §2
In data set [6] the test system is Splenocyte. The data set is described as §4. Format: functional, cell-based. Put shortly: as §2
Data set [7] addresses T1, Tyrosine-protein kinase JAK3 (Homo sapiens, UniProt P52333).
T1 sequence (P52333 whole entry): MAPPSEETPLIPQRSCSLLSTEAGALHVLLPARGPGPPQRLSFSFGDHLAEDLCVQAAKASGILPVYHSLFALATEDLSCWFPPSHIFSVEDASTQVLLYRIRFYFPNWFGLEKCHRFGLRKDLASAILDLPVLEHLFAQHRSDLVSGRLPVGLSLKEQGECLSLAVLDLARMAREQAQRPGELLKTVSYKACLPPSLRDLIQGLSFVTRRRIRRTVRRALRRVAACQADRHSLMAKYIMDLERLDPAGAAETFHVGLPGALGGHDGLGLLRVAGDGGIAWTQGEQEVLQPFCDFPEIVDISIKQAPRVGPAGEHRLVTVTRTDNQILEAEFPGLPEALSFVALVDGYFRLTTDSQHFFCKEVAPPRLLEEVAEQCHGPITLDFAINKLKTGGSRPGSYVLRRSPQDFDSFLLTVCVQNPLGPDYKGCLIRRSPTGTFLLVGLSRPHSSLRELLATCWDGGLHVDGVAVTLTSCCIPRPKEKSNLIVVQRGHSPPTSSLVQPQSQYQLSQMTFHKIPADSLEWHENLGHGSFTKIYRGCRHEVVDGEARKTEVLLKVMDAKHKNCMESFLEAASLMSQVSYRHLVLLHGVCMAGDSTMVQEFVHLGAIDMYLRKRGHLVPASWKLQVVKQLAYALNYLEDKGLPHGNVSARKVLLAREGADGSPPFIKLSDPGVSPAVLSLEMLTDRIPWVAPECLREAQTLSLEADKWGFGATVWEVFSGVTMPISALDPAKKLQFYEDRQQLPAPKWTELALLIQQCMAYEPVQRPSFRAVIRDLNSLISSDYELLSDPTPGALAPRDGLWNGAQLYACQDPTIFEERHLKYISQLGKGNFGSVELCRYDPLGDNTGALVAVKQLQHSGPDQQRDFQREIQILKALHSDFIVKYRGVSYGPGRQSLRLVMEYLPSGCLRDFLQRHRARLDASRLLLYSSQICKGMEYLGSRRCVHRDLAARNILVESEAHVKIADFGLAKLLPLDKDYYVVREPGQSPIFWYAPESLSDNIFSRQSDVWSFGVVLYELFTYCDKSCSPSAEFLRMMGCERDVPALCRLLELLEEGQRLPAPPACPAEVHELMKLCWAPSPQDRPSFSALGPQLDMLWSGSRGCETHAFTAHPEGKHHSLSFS
In words: Inhibition of recombinant JAK3 after 1 hr. Put shortly: (§5)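 Recombinant kinase with substrate and 10 μM ATP, 1 h incubation. Compound at 10 final concentrations, 3.16 nM-100 μM. Activity read by AlphaScreen Protein-A detection after bead-mix stop; IC50 derived.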

Data set [8] addresses Tyrosine-protein kinase JAK2 (Homo sapiens, UniProt O60674). In words: Inhibition of recombinant JAK2 after 1 hr. Put shortly: as §5
Data set [9] can be described thus: Cytotoxicity in C57BL/6 mouse splenocytes assessed as reduction of cell viability at 90 uM after 48 hrs by MTT assay. Format: cell-based. The note with it: splenocyte.
For data set [10], the system named is Mus musculus. As to the kind of experiment: Immunosuppressive activity in delayed-type hypersensitivity BALB/C mouse model assessed as inhibition of sheep RBC-induced foot-pad swelling at 50 mg/kg, po qd for 5 days measured after 24 hrs last post dose. Also on record: dose 50 mg/kg. Format: functional, organism-based. Put shortly:
(§6)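 Groups of five female BALB/c mice, 8-9 weeks old, primed iv with 5×10^6 SRBC in PBS. Compound in olive oil given orally daily for 5 days, from priming to challenge. Day 4: 3-4×10^8 SRBC into right hind footpad, PBS into left. Swelling difference read 24 h later; inhibition taken against untreated controls. Mean ± SEM, Dunnett test.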

Data set [11] concerns Mus musculus. As to the kind of experiment: Immunosuppressive activity in delayed-type hypersensitivity po dosed BALB/C mouse model assessed as inhibition of sheep RBC-induced foot-pad swelling administered qd for 5 days measured after 24 hrs last post dose. It is filed as functional, organism-based. Put shortly: as §6
The subject of data set [12] is Mus musculus. As to the kind of experiment: Acute toxicity in BALB/C mouse at 50 to 120 mg/kg, po qd for 5 days. Format: organism-based. More on the design: dose 50-120 mg/kg, route oral. The note with it: in vivo, 120 h. In outline:
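Female BALB/C mice, 8-9 weeks old, groups of five. Dosed orally once daily for 5 days in olive oil, from priming to challenge, within a DTH study: primed iv with 5×10^6 SRBC, footpad challenge with SRBC on day 4. Acute toxicity judged by observation against untreated control mice over the 5-day treatment.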

Data set [13] is described as follows: Inhibition of recombinant ERK after 1 hr. Put shortly:
as §5

Data set [14] deals with Homeodomain-interacting protein kinase 1 (Homo sapiens, UniProt Q86Z02). As to the kind of experiment: Inhibition of recombinant HIPK1 after 1 hr. Put shortly:
as §5

The next data set addresses T2, Aurora kinase A (Homo sapiens, UniProt O14965).
T2 sequence (O14965 whole entry): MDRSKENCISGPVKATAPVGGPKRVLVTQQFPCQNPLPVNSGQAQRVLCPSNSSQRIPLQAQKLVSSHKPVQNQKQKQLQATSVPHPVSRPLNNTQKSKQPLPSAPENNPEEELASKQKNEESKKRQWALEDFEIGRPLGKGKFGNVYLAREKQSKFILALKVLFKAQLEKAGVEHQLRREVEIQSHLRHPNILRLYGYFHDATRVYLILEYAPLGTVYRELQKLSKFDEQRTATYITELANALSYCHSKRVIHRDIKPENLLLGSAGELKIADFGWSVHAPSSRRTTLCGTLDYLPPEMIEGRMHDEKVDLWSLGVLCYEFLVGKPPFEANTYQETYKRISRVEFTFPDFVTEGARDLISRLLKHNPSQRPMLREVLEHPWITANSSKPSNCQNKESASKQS
As to the kind of experiment: Inhibition of recombinant aurora A after 1 hr. Put shortly:
as §5

Data set [15] concerns the target Serine/threonine-protein kinase pim-1 (Homo sapiens, UniProt P11309). As to the kind of experiment: Inhibition of recombinant Pim1 after 1 hr. Put shortly:
as §5

Data set [16] addresses Tyrosine-protein kinase ABL1 (Homo sapiens, UniProt P00519). As to the kind of experiment: Inhibition of recombinant c-Abl after 1 hr. Put shortly:
as §5

Data set [17] concerns the target Vascular endothelial growth factor receptor 2 (Homo sapiens, UniProt P35968). In words: Inhibition of recombinant KDR after 1 hr. Put shortly: as §5
Data set [18] addresses Tyrosine-protein kinase Yes (Homo sapiens, UniProt P07947). In words: Inhibition of recombinant YES after 1 hr. In outline:
as §5

For data set [19], the target named is High affinity nerve growth factor receptor (Homo sapiens, UniProt P04629). As to the kind of experiment: Inhibition of recombinant TrkA after 1 hr. Put shortly: as §5
Data set [20] concerns Mus musculus. As to the kind of experiment: Immunosuppressive activity in delayed-type hypersensitivity BALB/C mouse model assessed as inhibition of sheep RBC-induced foot-pad swelling at 50 to 120 mg/kg, po qd for 5 days measured after 24 hrs last post dose. The note with it: dose mg/kg 50-120. Format: functional. Put shortly: as §6

High affinity nerve growth factor receptor, sequence (P04629 whole entry): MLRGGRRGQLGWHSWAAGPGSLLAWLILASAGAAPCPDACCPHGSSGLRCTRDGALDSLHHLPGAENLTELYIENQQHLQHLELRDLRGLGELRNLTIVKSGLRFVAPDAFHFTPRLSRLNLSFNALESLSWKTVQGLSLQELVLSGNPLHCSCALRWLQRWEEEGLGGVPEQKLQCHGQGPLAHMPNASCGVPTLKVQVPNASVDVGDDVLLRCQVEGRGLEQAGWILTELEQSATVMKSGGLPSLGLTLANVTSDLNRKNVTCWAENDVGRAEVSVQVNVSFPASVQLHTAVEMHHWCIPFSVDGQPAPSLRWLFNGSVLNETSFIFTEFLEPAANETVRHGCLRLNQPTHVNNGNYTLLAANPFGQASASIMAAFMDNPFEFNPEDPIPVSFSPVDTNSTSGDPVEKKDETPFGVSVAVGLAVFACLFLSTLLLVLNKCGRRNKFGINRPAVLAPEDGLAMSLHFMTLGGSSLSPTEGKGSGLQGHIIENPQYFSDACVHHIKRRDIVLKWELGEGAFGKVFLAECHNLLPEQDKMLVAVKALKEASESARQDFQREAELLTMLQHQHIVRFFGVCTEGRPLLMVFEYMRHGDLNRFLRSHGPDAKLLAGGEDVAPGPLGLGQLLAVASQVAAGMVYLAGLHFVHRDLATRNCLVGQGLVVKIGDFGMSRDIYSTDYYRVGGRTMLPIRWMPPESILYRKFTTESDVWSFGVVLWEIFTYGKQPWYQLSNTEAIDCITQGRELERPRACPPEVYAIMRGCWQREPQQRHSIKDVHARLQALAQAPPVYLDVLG
Vascular endothelial growth factor receptor 2, sequence (P35968 whole entry): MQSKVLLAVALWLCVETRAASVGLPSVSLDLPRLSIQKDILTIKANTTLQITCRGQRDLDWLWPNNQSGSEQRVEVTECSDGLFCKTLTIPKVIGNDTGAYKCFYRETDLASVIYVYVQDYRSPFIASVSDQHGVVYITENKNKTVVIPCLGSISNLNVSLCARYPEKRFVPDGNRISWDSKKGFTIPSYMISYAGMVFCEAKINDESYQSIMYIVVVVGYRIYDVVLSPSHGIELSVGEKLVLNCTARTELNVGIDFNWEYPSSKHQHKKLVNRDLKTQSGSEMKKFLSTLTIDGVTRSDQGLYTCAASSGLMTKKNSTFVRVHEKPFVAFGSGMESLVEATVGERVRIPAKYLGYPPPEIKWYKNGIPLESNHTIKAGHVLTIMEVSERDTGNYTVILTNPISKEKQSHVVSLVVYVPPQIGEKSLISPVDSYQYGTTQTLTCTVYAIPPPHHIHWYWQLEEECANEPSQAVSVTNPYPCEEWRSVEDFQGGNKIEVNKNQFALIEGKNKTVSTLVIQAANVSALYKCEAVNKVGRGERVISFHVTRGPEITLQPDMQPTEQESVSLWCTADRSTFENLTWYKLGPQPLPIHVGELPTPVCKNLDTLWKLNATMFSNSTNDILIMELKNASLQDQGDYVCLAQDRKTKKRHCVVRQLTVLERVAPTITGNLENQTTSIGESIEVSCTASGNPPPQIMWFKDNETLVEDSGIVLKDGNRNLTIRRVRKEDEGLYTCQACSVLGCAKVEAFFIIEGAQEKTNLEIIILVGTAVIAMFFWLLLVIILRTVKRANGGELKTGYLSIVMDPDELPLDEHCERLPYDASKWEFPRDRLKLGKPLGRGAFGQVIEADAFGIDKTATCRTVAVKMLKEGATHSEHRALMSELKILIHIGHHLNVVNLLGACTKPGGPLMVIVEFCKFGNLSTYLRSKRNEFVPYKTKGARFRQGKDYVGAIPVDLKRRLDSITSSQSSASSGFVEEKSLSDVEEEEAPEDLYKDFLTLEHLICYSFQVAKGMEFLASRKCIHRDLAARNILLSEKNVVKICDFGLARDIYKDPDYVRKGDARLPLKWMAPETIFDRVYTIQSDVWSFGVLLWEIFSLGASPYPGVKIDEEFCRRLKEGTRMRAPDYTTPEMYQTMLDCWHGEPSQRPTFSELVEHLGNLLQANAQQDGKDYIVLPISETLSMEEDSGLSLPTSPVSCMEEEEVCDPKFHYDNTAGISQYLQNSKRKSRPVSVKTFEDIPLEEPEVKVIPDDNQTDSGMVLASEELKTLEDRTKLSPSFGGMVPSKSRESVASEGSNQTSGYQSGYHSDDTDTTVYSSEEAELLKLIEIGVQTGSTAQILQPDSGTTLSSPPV
Homeodomain-interacting protein kinase 1, sequence (Q86Z02 whole entry): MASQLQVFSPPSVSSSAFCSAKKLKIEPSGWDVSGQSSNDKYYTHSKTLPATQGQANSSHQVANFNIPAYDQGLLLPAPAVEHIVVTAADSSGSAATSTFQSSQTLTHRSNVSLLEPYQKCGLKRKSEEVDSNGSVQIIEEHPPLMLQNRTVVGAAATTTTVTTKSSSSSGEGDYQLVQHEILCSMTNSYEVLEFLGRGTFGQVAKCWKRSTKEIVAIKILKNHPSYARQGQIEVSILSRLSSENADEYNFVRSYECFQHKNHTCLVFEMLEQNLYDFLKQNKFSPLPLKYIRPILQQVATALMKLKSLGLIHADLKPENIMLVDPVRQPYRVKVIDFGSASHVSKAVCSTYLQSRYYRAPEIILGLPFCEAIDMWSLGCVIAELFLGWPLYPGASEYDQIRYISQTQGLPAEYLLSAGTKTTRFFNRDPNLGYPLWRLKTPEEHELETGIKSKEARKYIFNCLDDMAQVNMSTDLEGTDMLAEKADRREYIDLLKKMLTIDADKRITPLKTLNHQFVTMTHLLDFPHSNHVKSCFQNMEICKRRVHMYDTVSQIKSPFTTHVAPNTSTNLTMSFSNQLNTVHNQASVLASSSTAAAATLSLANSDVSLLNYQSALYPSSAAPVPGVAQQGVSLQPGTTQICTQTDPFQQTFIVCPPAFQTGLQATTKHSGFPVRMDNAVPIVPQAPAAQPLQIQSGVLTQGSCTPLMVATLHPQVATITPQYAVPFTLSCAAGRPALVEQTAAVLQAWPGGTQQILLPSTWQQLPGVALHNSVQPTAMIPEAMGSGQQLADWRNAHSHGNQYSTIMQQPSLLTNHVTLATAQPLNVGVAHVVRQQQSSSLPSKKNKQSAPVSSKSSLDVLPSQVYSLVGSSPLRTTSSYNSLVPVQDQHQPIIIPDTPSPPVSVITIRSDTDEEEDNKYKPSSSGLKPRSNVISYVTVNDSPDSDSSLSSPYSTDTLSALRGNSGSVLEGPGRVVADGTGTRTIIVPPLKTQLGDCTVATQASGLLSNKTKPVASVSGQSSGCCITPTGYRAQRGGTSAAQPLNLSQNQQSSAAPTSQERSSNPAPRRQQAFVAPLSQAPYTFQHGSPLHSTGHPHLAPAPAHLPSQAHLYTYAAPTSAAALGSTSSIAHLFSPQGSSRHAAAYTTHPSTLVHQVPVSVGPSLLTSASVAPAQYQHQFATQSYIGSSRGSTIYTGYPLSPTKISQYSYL
Serine/threonine-protein kinase pim-1, sequence (P11309 whole entry): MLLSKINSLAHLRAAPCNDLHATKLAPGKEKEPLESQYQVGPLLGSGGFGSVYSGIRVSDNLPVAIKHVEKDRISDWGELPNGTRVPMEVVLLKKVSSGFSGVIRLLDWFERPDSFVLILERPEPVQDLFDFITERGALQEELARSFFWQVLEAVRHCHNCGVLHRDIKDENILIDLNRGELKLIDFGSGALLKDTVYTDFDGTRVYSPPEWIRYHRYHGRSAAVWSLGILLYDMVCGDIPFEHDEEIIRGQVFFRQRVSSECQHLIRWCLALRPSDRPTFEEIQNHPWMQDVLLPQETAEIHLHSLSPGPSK
Tyrosine-protein kinase JAK2, sequence (O60674 whole entry): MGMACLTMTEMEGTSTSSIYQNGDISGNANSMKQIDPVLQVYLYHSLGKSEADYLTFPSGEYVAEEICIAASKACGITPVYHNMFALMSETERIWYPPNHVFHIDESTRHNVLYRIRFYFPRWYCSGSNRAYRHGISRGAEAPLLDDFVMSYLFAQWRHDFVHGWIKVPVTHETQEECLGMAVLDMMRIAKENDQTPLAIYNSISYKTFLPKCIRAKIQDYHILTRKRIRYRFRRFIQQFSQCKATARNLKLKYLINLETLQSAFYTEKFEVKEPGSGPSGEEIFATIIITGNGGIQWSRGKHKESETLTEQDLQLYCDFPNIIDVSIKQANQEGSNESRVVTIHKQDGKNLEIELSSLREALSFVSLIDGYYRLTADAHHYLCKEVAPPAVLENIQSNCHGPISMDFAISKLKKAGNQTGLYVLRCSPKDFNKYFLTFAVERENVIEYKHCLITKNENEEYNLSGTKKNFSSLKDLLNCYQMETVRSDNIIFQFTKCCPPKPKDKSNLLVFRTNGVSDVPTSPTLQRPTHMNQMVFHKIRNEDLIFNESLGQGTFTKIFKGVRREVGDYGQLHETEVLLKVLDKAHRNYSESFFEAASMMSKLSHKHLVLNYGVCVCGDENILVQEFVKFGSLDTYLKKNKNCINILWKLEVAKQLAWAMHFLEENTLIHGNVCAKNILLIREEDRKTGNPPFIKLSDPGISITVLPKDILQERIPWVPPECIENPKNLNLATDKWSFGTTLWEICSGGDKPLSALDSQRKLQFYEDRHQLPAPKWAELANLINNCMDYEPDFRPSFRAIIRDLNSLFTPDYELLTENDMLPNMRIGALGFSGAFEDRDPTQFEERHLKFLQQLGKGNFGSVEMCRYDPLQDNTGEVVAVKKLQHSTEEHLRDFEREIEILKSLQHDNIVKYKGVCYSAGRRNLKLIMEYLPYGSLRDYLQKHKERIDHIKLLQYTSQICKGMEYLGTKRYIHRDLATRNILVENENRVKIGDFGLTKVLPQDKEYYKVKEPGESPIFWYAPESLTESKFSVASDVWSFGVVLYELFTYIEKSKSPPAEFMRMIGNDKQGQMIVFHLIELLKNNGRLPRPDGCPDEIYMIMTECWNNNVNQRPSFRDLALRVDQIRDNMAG

For the compound `Nc1ccc(NC(=O)CCc2cn(Cc3ccc(Cl)cc3)c3ccccc23)cc1`, the inhibition result in the data set with Splenocyte [1] and in the data set with Splenocyte [2] was “inactive” in each case.

As for `O=C(CCc1cn(Cc2ccc(Cl)cc2)c2ccccc12)Nc1cccnc1`, the inhibition at 90 µM in data set [3] is 40%. The inhibition at 30 µM in data set [4] worked out at 28%.

Turning to `O=C(CCc1cn(Cc2ccc(Cl)cc2)c2ccccc12)Nc1cccc2ncccc12`, the inhibition entry in the data set on Splenocyte [1] and with Splenocyte [2] was “inactive” each time.

Regarding `O=C(CCc1cn(Cc2ccc(Cl)cc2)c2ccccc12)Nc1ccc(C(F)(F)F)cc1`, the inhibition at 90 µM in [3] was 18%.

With `O=C(CCc1cn(Cc2ccc(Cl)cc2)c2ccccc12)Nc1cccc2cnccc12`, the inhibition at 90 µM in [3] is 17%. Further, in the data set on Splenocyte [2], the inhibition entry was “inactive”.

Take `O=C(CCc1cn(Cc2ccc(Cl)cc2)c2ccccc12)Nc1ccccn1`: the inhibition at 90 µM in data set [3] is 26%. Besides, the inhibition entry in the data set on Splenocyte [2] is “inactive”.

With `O=C(CCc1cn(Cc2ccc(Cl)cc2)c2ccccc12)Nc1ccnc2ccccc12`, the inhibition at 90 µM in [3] turned out to be 37%. For the same compound, the inhibition at 30 µM in [4] was 20%.

For the compound `O=C(CCc1cn(Cc2ccc(Cl)cc2)c2ccccc12)Nc1ccc2ncccc2c1`, in data set [3], the inhibition at 90 µM is 86%. Besides, in the data set on Splenocyte [2], the inhibition result was “inactive”.

`N#Cc1ccc(NC(=O)CCc2cn(Cc3ccc(Cl)cc3)c3ccccc23)cc1`: in [3], the inhibition at 90 µM worked out at 78%. For the same compound, the inhibition at 30 µM in data set [4] turned out to be 30%.

In the case of `O=C(CCc1cn(Cc2ccc(Cl)cc2)c2ccccc12)Nc1ccccc1`, the inhibition entry in the data set with Splenocyte [1] and in the data set with Splenocyte [2] was “inactive” throughout.

Consider `O=C(CCc1cn(Cc2ccc(Cl)cc2)c2ccccc12)Nc1ccc([N+](=O)[O-])cc1`, for which, in [3], the inhibition at 90 µM amounted to 92%. In addition, the inhibition at 30 µM in data set [4] was 87%. Further, the IC50 in data set [5] was 19.8 µM; in [7], 34.2 µM; in data set [8], 107 µM; in [13], > 100 µM; in data set [14], > 100 µM; on Aurora kinase A it was > 100 µM. Further, the IC50 was > 100 µM in data set [15]; > 100 µM in [16]; 33.2 µM in data set [17]; 38.1 µM in [18]; > 100 µM in data set [19]. Also, the inhibition entry in the data set with Splenocyte [6] and with Mus musculus [11] was “Dose-dependent effect” in each case. Besides, the Activity entry (in data set [9]; in the data set on Mus musculus [12]) was “Non-toxic” in each case. Also, in the data set with Mus musculus [10], the inhibition result was “Active”.

With `O=C(CCc1cn(Cc2ccc(Cl)cc2)c2ccccc12)Nc1ccncc1`, the inhibition at 90 µM in data set [3] amounted to 87%. Also, in [4], the inhibition at 30 µM was found to be 19%. In addition, the 50% inhibitory concentration (IC50) in data set [5] was 17 µM; in data set [7], 52 µM; in data set [8] it was 134 µM; in data set [13], > 100 µM; in [14], > 100 µM; on Aurora kinase A, > 100 µM. The IC50 was > 100 µM in [15]; > 100 µM in [16]; 26 µM in data set [17]; 30 µM in data set [18]; > 100 µM in data set [19]. Further, the “inhibition (INH)” value in the data set with Mus musculus [20] came out at 69%.

These data come from ChEMBL document CHEMBL1221237, “Synthesis of N-aryl-3-(indol-3-yl)propanamides and their immunosuppressive activities” (Bioorg Med Chem Lett, 2010).
